In ChEMBL document CHEMBL1144415, “Identification of novel low molecular weight CXCR4 antagonists by structural tuning of cyclic tetrapeptide scaffolds” (J Med Chem, 2005):
pIC50: −log10 of the molar value.

target: T1, C-X-C chemokine receptor type 4 (Homo sapiens, UniProt P61073); experiment: Inhibition of [125I]SDF-1 binding to C-X-C chemokine receptor type 4 (CXCR4) expressed in CHO cells; range = 1-10 uM; type: cell-based; conditions: not given
Method in brief: (§1)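 Stable CXCR4-expressing CHO transfectants harvested with trypsin-EDTA, recovered 4 to 5 h in complete growth medium, washed in cold binding buffer (PBS with 2 mg/mL BSA). Cells at 1 × 10⁷ cells/mL incubated with 0.1 nM [¹²⁵I]-SDF-1 for 2 h on ice with agitation. Bound and free separated by centrifugation through oil cushion, gamma counting. IC50 from at least three independent experiments, mean with SD.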

T1 sequence (P61073 whole entry): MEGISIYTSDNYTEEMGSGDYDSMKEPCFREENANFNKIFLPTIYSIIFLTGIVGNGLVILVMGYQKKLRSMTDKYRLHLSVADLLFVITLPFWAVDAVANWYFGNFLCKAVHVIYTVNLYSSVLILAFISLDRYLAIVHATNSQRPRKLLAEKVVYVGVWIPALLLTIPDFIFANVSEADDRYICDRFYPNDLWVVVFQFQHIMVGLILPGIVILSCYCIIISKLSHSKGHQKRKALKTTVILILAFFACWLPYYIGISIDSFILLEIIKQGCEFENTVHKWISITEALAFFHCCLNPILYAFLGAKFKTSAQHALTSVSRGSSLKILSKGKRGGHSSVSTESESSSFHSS

Work on `N=C(N)NCCC(=O)N[C@H]1C/C=C\C[C@H](C(=O)NCCc2ccc(O)cc2)NC(=O)[C@H](Cc2ccc3ccccc3c2)NC(=O)[C@H](CCCN=C(N)N)NC1=O` yielded a pIC50 of 5.00.

target: T1, C-X-C chemokine receptor type 4; experiment: Inhibition of [125I]SDF-1 binding to C-X-C chemokine receptor type 4 (CXCR4) expressed in CHO cells; type: cell-based; conditions: not given; method in brief: as §1

Going from `N=C(N)NCCC[C@@H]1NC(=O)[C@@H](NC(=O)CCNC(=N)N)CSSC[C@H](C(=O)NCCc2ccc(O)cc2)NC(=O)[C@H](Cc2ccc3ccccc3c2)NC1=O` to `N=C(N)NCCCN[C@H]1CSSC[C@H](C(=O)NCCc2ccc(O)cc2)NC(=O)[C@H](Cc2ccc3ccccc3c2)NC(=O)[C@H](CCCNC(=N)N)NC1=O`, the pIC50 falls from 6.28 to 6.00 (0.28 log units). The first is the more potent here.

Going from `N=C(N)NCCC[C@@H]1NC(=O)[C@@H]2CCCN2C(=O)[C@@H](Cc2ccc(O)cc2)NC(=O)CNC(=O)[C@H](Cc2ccc3ccccc3c2)NC1=O` to `N=C(N)NCCC[C@@H]1NC(=O)[C@H]2CCCN2C(=O)[C@@H](Cc2ccc(O)cc2)NC(=O)CNC(=O)[C@H](Cc2ccc3ccccc3c2)NC1=O`, the pIC50 rises from 5.80 to 6.38 (0.58 log units).

Compared with `CN1C(=O)[C@@H](NC(=O)CCN=C(N)N)CSSC[C@H](C(=O)NCCc2ccc(O)cc2)NC(=O)[C@H](Cc2ccc3ccccc3c2)NC(=O)[C@@H]1CCCN=C(N)N`, `N=C(N)NCCC[C@@H]1NC(=O)[C@@H](CCC(N)=O)NC(=O)[C@@H](Cc2ccc(O)cc2)NC(=O)CNC(=O)[C@H](Cc2ccc3ccccc3c2)NC1=O` is higher in pIC50: < 5.00 for the first, 6.77 for the second.

`N=C(N)NCCC[C@@H]1NC(=O)[C@@H](CCC(=O)O)NC(=O)[C@@H](Cc2ccc(O)cc2)NC(=O)CNC(=O)[C@H](Cc2ccc3ccccc3c2)NC1=O` was tested, and the pIC50 was 6.21.

same assay, conditions: cho

`N=C(N)NCCC[C@@H]1NC(=O)[C@H](Cc2ccc(O)cc2)NC(=O)/C=C\[C@@H](Cc2ccc3ccccc3c2)NC(=O)[C@@H](CCCNC(=N)N)NC1=O` and `N=C(N)NCCC[C@H]1NC(=O)[C@@H](CCCN=C(N)N)NC(=O)[C@H](Cc2ccc(O)cc2)NC(=O)/C=C\[C@@H](Cc2ccc3ccccc3c2)NC1=O` cannot be ordered by pIC50: < 6.00 for the first, < 6.00 for the second.
